From ChEMBL document CHEMBL1143945, “N-phenethyl and N-naphthylmethyl isatins and analogues as in vitro cytotoxic agents” (Bioorg Med Chem, 2008)

How the values were obtained:
[1] = test system: U-937; test: Cytotoxicity against human U937 cells; format: functional, cell-based
Procedure, shortened: (§1)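 ATCC lines kept in RPMI-1640 with 2 mM L-glutamine, sodium bicarbonate, 5% FCS at 37 °C, 5% CO2. Adherent cells trypsinized, and viable cells counted by Trypan blue on a hemocytometer before seeding. MTS (CellTiter 96 AQueous One) metabolic read-out. IC50 is 50% inhibition of metabolic activity from sigmoidal dose-response curves. Triplicates in at least two independent experiments.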

[2] = test system: PC-3; test: Cytotoxicity against human PC3 cells; format: functional, cell-based; procedure, shortened: as §1
[3] = test system: HCT-116; test: Cytotoxicity against human HCT116 cells; format: functional, cell-based; procedure, shortened: as §1
[4] = test system: MCF7; test: Cytotoxicity against human MCF7 cells; format: functional, cell-based; procedure, shortened: as §1
[5] = test system: MDA-MB-231; test: Cytotoxicity against human MDA-MB-231 cells; format: functional, cell-based; procedure, shortened: as §1
[6] = test system: A-375; test: Cytotoxicity against human A375 cells; format: functional, cell-based; procedure, shortened: as §1
[7] = Inhibition of bovine neuronal tubulin polymerization for 20 mins; parameters: species or system Bos taurus
Procedure, shortened: (§2)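 Purified bovine neuronal tubulin reaction mix from a commercial kit, run per the manufacturer. Compound or DMSO vehicle is added at varying concentrations. Polymerization is followed kinetically at 37 °C for 1 h by fluorescence, excitation 360 ± 10 nm and emission 440 ± 10 nm. IC50 is read at the 20 or 60 min time point. Duplicates in one experiment.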

[8] = test system: Jurkat; test: Cytotoxicity against human Jurkat cells; format: functional, cell-based; procedure, shortened: as §1
[9] = Inhibition of bovine neuronal tubulin polymerization for 60 mins; parameters: species or system Bos taurus; procedure, shortened: as §2

Row | SMILES | IC50 [1] [nM] | IC50 [2] [nM] | IC50 [3] [nM] | IC50 [4] [nM] | IC50 [5] [nM] | IC50 [6] [nM] | IC50 [7] [nM] | IC50 [8] [nM] | IC50 [9] [nM]
1 | O=C(CN1C(=O)C(=O)c2cc(Br)cc(Br)c21)c1ccc(Br)cc1 | 9180 |  |  |  |  |  |  |  | 
2 | O=C(CN1C(=O)C(=O)c2cc(Br)cc(Br)c21)c1cccc(Br)c1 | 6360 |  |  |  |  |  |  |  | 
3 | O=C1C(=O)N(Cc2ccc3ccccc3c2)c2c(Br)cc(Br)cc21 | 740 | 2290 | 1510 | 3500 | 2560 | 6560 | 2870 | 410 | 6470
4 | COc1ccc(CCN2C(=O)C(=O)c3cc(Br)cc(Br)c32)cc1 | 2350 |  |  |  | 4510 |  |  | 2660 | 
5 | O=C(CN1C(=O)C(=O)c2cc(Br)cc(Br)c21)c1ccccc1 | 9970 |  |  |  |  |  |  |  | 
6 | O=C1C(=O)N(CCc2ccccc2)c2c(Br)cc(Br)cc21 | 780 |  |  |  | 4350 |  | 4040 | 1520 | 6600
7 | O=C1C(=O)N(CCc2ccc(Br)cc2)c2c(Br)cc(Br)cc21 | 880 | 2210 | 1620 | 6020 | 2010 | 4340 |  | 1150 | 
8 | COc1cccc(CCN2C(=O)C(=O)c3cc(Br)cc(Br)c32)c1 | 1070 |  |  |  | 5240 |  |  | 2000 | 
9 | O=C1C(=O)N(CCc2cccc(Br)c2)c2c(Br)cc(Br)cc21 | 780 | 2090 | 1410 | 4040 | 2720 | 3440 |  | 1210 | 
10 | O=C1C(=O)N(Cc2cccc3ccccc23)c2c(Br)cc(Br)cc21 | 190 | 1440 | 1150 | 7710 | 2490 | 3950 | 4710 | 910 | 12000
11 | COc1cccc(C(=O)CN2C(=O)C(=O)c3cc(Br)cc(Br)c32)c1 | 4700 |  |  |  |  |  |  |  | 
12 | COc1ccc(C(=O)CN2C(=O)C(=O)c3cc(Br)cc(Br)c32)cc1 | 5320 |  |  |  |  |  |  |  | 
13 | CC[C@]1(O)C[C@@H]2CN(CCc3c([nH]c4ccccc34)[C@@](C(=O)OC)(c3cc4c(cc3OC)N(C)[C@H]3[C@@](O)(C(=O)OC)[C@H](OC(C)=O)[C@]5(CC)C=CCN6CC[C@]43[C@@H]65)C2)C1 [VINBLASTINE] |  |  |  |  |  |  | 950 |  | 1660
